KCNQ1 act = potentiates or activates the human KCNQ1 potassium channel. P51787. CHO-K1 KCNQ1, thallium flux FluxOR fluorescence; hits give high values. B-score at 10 µM. hit rate 0.35% among 310,000;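 active = fluorescence ratio B-score, a plate-corrected score, at least three library SD, with initial intensity B-score within 5 SD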
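Schedule – 37 °C overnight plating, 90-min dark dye load, 20-min compound pretreatment · System – stable KCNQ1 CHO-K1 line · Probe or stimulus – thallium- and potassium-containing depolarizing buffer · Measured by – kinetic FluxOR fluorescence, 10 s baseline plus 110 s post-stimulus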
KCNQ1 inh = human KCNQ1 channel inhibition | hit rate 1.3% among 310,000 | CHO-K1 KCNQ1, FluxOR thallium flux fluorescence; hits give high values | P51787 | B-score at 10 µM | AID 2642;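 active = compounds whose thallium flux B-score, printed positive for inhibition, exceeds three library SD while starting fluorescence stays within three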;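 note: channel opened by potassium depolarization with thallium stimulus after 20 min compound exposure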
KCNK3 inh = human KCNK3 channel inhibition, primary screen; CHO-KCNK3 thallium flux, FluxOR fluorescence; hits give low values; B-score at 10 µM; hit rate 0.84% among 340,000;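 active = B-score under library mean minus 4 SD, starting fluorescence ratio at most library mean plus 5 SD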;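 note: more negative B-score means stronger inhibition of thallium flux through KCNK3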
Target sequence (O14649 whole entry, looked up): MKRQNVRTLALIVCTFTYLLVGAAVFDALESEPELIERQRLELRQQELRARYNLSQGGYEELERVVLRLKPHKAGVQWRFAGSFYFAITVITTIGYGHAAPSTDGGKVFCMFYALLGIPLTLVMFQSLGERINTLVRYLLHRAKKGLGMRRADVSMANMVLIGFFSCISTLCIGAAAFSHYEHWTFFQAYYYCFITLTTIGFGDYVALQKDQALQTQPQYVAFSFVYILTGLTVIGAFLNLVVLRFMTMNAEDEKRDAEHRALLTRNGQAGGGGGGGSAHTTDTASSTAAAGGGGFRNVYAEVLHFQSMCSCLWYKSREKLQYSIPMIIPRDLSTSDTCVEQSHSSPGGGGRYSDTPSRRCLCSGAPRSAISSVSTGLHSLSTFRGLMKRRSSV
hERG rescue = hERG (human) protection from proarrhythmic block; Q12809; hit rate 0.51% among 310,000; activation (rescue from dofetilide block), less the hit threshold, % at 10 µM; CHO-hERG, FluxOR thallium flux, dofetilide IC70 present;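 active = activation above the mean of controls blocked by dofetilide plus 5 SD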;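 note: thallium influx through hERG after potassium depolarization seen as dye fluorescence rise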
Kir21 block = Kir2.1 (mouse) channel inhibition. B-score at 10 µM. HEK293-Kir2.1, FluxOR thallium flux fluorescence; hits give low values. AID 1672. P35561. hit rate 0.85% among 310,000;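 active = fluorescence ratio B-score at or below minus 3 SD of library scores, with starting-brightness B-score within 2 SD, cut at about -4.2 in these data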;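 note: channel flux triggered by added potassium and thallium sulfate stimulus; B-score of peak minus minimum fluorescence over baseline after thallium stimulus; more negative B-score means stronger Kir2.1 block with less thallium influx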
KCNK9 inh = blocks the human KCNK9 two-pore domain potassium channel | Q9NPC2 | HEK293 KCNK9, FluxOR thallium flux fluorescence; hits give low values | B-score at 10 µM | hit rate 1.2% among 310,000;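 active = ratio B-score over 3 SD below the library mean, with starting fluorescence within 5 SD of its mean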;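 note: negative B-score means less thallium flux so channel inhibition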
Target sequence (Q9NPC2 whole entry, looked up, the tested form may be a part): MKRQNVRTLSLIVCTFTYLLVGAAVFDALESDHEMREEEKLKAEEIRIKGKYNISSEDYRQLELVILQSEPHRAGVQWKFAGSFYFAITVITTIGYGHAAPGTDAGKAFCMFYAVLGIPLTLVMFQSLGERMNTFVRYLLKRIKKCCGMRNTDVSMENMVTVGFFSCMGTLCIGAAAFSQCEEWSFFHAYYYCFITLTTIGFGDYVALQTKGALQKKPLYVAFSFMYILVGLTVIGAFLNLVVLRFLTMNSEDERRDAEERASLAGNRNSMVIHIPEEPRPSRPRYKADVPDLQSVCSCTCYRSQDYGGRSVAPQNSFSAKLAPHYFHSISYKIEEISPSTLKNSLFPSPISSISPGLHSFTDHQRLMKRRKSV
KCNQ1 inh valid = reconfirmed blocker of the human KCNQ1 potassium channel | hit rate 93% among 1,600 | KCNQ1 cell line, FluxOR thallium flux fluorescence | inhibition, % at 10 µM | shares compounds with KCNQ1 inh | AID 588353;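 active = primary screen active, with duplicate mean exceeding buffer control mean plus 3 SD of buffer wells, cut at about 28% in these data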;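 note: 0% = buffer control ratio and 100% = XE991 inhibitor control ratio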
CHO Tl flux = KCNQ1 inhibitor counter-screen hit in parental CHO cells. shares compounds with KCNQ1 inh. parental CHO-K1, FluxOR thallium flux fluorescence ratio; hits give low values; zero means no signal rise above baseline. fluorescence ratio (Tl flux) at 10 µM. hit rate 21% among 1,600;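 active = mean of duplicate thallium-flux fluorescence ratios in parental host cells more than 5 SD below the buffer control mean, cut at about 0.38 in these data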;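 note: ratio is peak minus minimum fluorescence divided by baseline fluorescence; actives read low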
KCNQ1 APC inh = blocks human KCNQ1 current in automated patch clamp; shares compounds with KCNQ1 inh; KCNQ1-CHO cells; calls only at 10 µM; hit rate 20% among 490; AID 624120;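 active = KCNQ1 current drop exceeding 3 SD of negative control wells, seen in both duplicate runs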;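 note: steady state current during a 2 s step from -80 to +40 mV; negative values mean current inhibition and positive values mean potentiation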
KCNQ2 spec = KCNQ1 inhibitor that also blocks rat KCNQ2 channel. inhibition, % at 10 µM. shares compounds with KCNQ1 inh. KCNQ2 cells, FluxOR thallium flux fluorescence. hit rate 71% among 1,600;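 active = mean percent inhibition of the KCNQ2 thallium signal more than 5 SD above the buffer-only control wells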;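 note: KCNQ2 expressed in CHO cells; 0% = buffer control wells and 100% = XE-991 inhibitor control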
KCNQ1 KCNE1 spec = selectivity of KCNQ1 inhibitors: inhibition of human KCNQ1/KCNE1 channel | shares compounds with KCNQ1 inh | KCNQ1/KCNE1 cells, FluxOR thallium flux fluorescence | inhibition, % at 10 µM | hit rate 77% among 1,600 | AID 652147;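 active = mean percent inhibition of duplicate wells above the buffer-only control mean plus 3 SD of those controls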;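 note: 0% = buffer only wells and 100% = XE-991 inhibitor control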
KCNK9 inh conf = human KCNK9 inhibitor confirmation. shares compounds with KCNK9 inh. HEK293 KCNK9 cells, FluxOR thallium flux fluorescence. inhibition, % at 10 µM. hit rate 43% among 4,900. AID 492992;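 active = thallium signal inhibited by more than 5 SD of the compound-free buffer control wells, on both duplicate plates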;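 note: 0% = assay buffer control wells without compound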
Kir2-1 spec = mouse Kir2.1 off-target activity of KCNK9 modulators; hit rate 4% among 4,900; Kir2.1 cells, FluxOR thallium flux fluorescence; inhibition, % at 10 µM; shares compounds with KCNK9 inh; AID 492993;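 active = thallium signal drop more than 5 SD beyond the mean of the no-compound control wells, seen in both duplicate plates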;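 note: signal is fluorescence rise after thallium addition divided by baseline fluorescence; plate controls were assay buffer only for no effect and full block by chlorpromazine control for full effect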
KCNK9 uninduced = second counter-screen for KCNK9 modulators: effect in non-induced cells. shares compounds with KCNK9 inh. non-induced KCNK9-HEK293, FluxOR thallium flux. inhibition, % at 10 µM. hit rate 40% among 4,900;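 active = thallium signal drop beyond 5 SD of the untreated control mean, on both duplicate plates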;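 note: plate controls were buffer only IC0 wells for no effect and SID17386958 at its maximal inhibitory level for full effect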
An asterisk follows results filed as active; i = inactive; x = no result given; + = active, no number. A selection: hits, their analogues and other compounds. The true share with any hit is near 3.7%.

SMILES | KCNQ1 act | KCNQ1 inh | KCNK3 inh | hERG rescue | Kir21 block | KCNK9 inh | KCNQ1 inh valid | CHO Tl flux | KCNQ2 spec | KCNQ1 KCNE1 spec | KCNK9 inh conf | Kir2-1 spec | KCNK9 uninduced | others
Clc1cccc(-c2cc3nc4c(c(N5CCN(c6cnccn6)CC5)n3n2)CCCC4)c1 | i | 8* | -8.8* | -18 | 1.9 | -13* | 100* | 0.39 | 119%* | 162%* | 46%* | i | 36%* | KCNQ1 APC inh=i
O=C(Nc1ccc(F)cc1Cl)C1=COCCO1 | i | i | i | -10 | -1.5 | i | x | x | x | x | x | x | x
CC(C)c1cc(C(=O)N2CCCC(C(=O)c3ccc4ccccc4c3)C2)on1 (stereo unspecified) | i | 6* | i | -18 | -0.15 | i | 0 | 0.5 | 91%* | 35%* | i | i | i
CCN(Cc1ccccc1)C(c1ccc(C)cc1)c1nnnn1C(C)(C)CC (stereo unspecified) | i | 8* | i | -10 | 0.01 | -13* | 112* | 0.41 | 112%* | 86%* | 58%* | i | 50%* | KCNQ1 APC inh=i
Cc1sc2nc(-c3cccnc3)nc(Cl)c2c1-c1ccccc1 | i | i | i | -7 | 0.49 | i | x | x | x | x | i | i | i
O=C(COc1ccccc1)NC(NC(=S)Nc1ccccc1O)C(Cl)(Cl)Cl (stereo unspecified) | i | 9* | i | -16 | 1.9 | i | 78* | 0.48 | 92%* | 53%* | x | x | x
Cc1cccc(C)c1OC1(c2ccccc2)OC(=O)c2ccccc21 (stereo unspecified) | i | 9* | i | -16 | 0.69 | -19* | 106* | 0.42 | 98%* | 138%* | 55%* | 32%* | 44%* | KCNQ1 APC inh=i
O=C(Nc1cscc1S(=O)(=O)c1ccc(Cl)cc1)c1ccccc1Cl | i | i | i | -11 | -0.71 | i | x | x | x | x | x | x | x
COc1ccc(NC(=O)N2CCN(c3cccc(C(F)(F)F)c3)CC2)cc1OC | i | i | i | -11 | -1.4 | i | x | x | x | x | x | x | x
O=S(=O)(c1ccc(Cl)s1)N1CCC(Cc2ccccc2)CC1 | i | 6* | i | -13 | 0.31 | i | 72* | 0.43 | 114%* | 56%* | i | i | i
CS(=O)(=O)N1CCc2cc(C(=O)Nc3ccc(Br)cc3)ccc21 | i | i | i | -8 | 1.7 | i | x | x | x | x | x | x | x
CCCN(CC(=O)Nc1ccccc1OC)C(=O)c1nc2nc(C)ccn2n1 | x | x | i | x | x | x | x | x | x | x | x | x | x
CCCOC(=O)C(C)n1c(-c2ccccc2)nc2ccccc2c1=O (stereo unspecified) | i | 7* | i | -9 | -1.6 | -11* | 0 | 0.48 | i | 58%* | 51%* | i | 36%*
COc1cccc(CC2(CO)CCCN(Cc3sc(N4CCCC4)nc3Cl)C2)c1 (stereo unspecified) | i | i | i | -13 | -1.3 | i | x | x | x | x | i | i | i
COc1ccc2c(c1)-c1nc(NC(=O)c3cccs3)sc1CC2 | i | 7* | i | -11 | 0.7 | -16* | 108* | 0.39 | 100%* | 190%* | 75%* | i | 35%* | KCNQ1 APC inh=i
N#C/C(C(N)=O)=C1/CCCN1Cc1ccccc1 | i | i | i | -5 | -0.04 | i | x | x | x | x | x | x | x
COn1c(SCc2ccc(Cl)cc2)nc2ccccc2c1=O | i | i | i | -21 | 0.15 | -18* | x | x | x | x | 66%* | i | 34%*
S=C(Nc1ccc(Cc2ccncc2)cc1)Nc1cccc(Cl)c1 | i | 8* | i | -10 | 0.39 | i | 68* | 0.51 | 86%* | 37%* | i | i | i
CCn1cc(C2=NC(C(C)C)CO2)c2ccccc21 (stereo unspecified) | i | i | i | -14 | 1.4 | i | x | x | x | x | i | i | i
Cc1ccccc1OCC(=O)N1CCc2ccccc2C1 | i | i | i | -6 | 0.08 | i | x | x | x | x | x | x | x
Cc1cc(C)c(S(=O)(=O)c2ccccc2C)c(SCC(C)C)n1 | i | 9* | i | -11 | -0.12 | -14* | 115* | 0.42 | 112%* | 95%* | 50%* | i | 42%* | KCNQ1 APC inh=i
COc1ccc(-c2cc(C(F)(F)F)nc(SCc3cccc(C(=O)O)c3)n2)cc1 | i | i | i | -16 | -2.2 | i | x | x | x | x | i | i | i
CCc1ccccc1NCC(=O)Nc1ccc(Cl)c(C(F)(F)F)c1 | i | 8* | i | -11 | 0.22 | i | 50* | 0.53 | 62%* | i | i | i | 40%*
CCN(CC)S(=O)(=O)c1ccc(C)c(NC(=S)Nc2cccc(S(=O)(=O)N3CCCCCC3)c2)c1 | i | 6* | i | -21 | -2.7 | i | 86* | 0.4 | 87%* | 89%* | i | i | i
O=C(CSc1nnc(SCc2cccc3ccccc23)s1)N/N=C/c1c[nH]c2ccccc12 | i | i | i | -1 | 0.08 | i | x | x | x | x | x | x | x
CC(C)c1ccc(NC(=O)c2sccc2-n2cccc2)cc1 | i | 6* | i | -4 | 0.79 | -11* | 128* | 0.4 | 114%* | 178%* | 46%* | i | 44%* | KCNQ1 APC inh=+
c1ccc(COC2CCCN(Cc3nc(Cc4ccccc4)no3)C2)cc1 (stereo unspecified) | i | i | i | -9 | -1.1 | i | x | x | x | x | i | i | i
CN1C(=O)NC(c2ccccc2[N+](=O)[O-])C2=C1CC(C)(C)CC2=O (stereo unspecified) | i | i | i | -6 | 0.93 | i | x | x | x | x | x | x | x

Compound activity deposited in PubChem by Johns Hopkins Ion Channel Center.
